# ChEMBL document CHEMBL1128718, “2-Substituted penems with amino acid-related side chains: synthesis and antibacterial activity of a new series of beta-lactam antibiotics” (1995)
# Experiments:
# Format in all cases: functional
# [1] = tested on: Bacteroides fragilis; assay: In Vitro Anti Bacterial Activity (MIC90) against 90% of tested clinical Isolates of Bacteroides fragilis(15)
# In short: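 Anaerobic clinical isolates. MIC90 by dilution in Wilkins-Chalgren agar, inoculum 10⁵ cells/mL, incubated 24–48 h at 37 °C.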
# [2] = tested on: Clostridium perfringens; assay: In Vitro Anti Bacterial Activity (MIC90) against 90% of tested clinical Isolates of Clostridium perfringens(27)
# In short: (§1)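 MIC90 over clinical isolates of this anaerobic species, taken from the MIC distribution. Anaerobes were tested on Wilkins-Chalgren agar with an inoculum of 10⁵ cells/mL and incubated 24–48 h at 37 °C.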
# [3] = tested on: Klebsiella aerogenes; assay: In Vitro Anti Bacterial Activity (MIC90) against 90% of tested clinical Isolates of Enterobacter aerogenes(19)
# In short: (§2)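 Over 500 clinical isolates tested in total; the line gives the isolate count. MIC90 for aerobes by dilution in Mueller Hinton 2 medium, inoculum 10⁴ cells/mL, incubated 24 h at 37 °C.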
# [4] = tested on: Staphylococcus aureus; assay: In vitro antibacterial activity against Sa MR(I) heterogeneous methicillin resistant Staphylococcus aureus
# In short: (§3)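 MIC was determined in Mueller Hinton 2 medium with an inoculum of 10⁴ cells/mL and incubation for 24 h at 37 °C. Strains: Sa(I) is S. aureus ATCC 29213; Sa MR(I) is a heterogeneous methicillin-resistant S. aureus; Sa MR(II) is a homogeneous methicillin-resistant S. aureus.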
# [5] = tested on: Pseudomonas aeruginosa; assay: In Vitro antibacterial activity against (Pa) hyperpermeable Pseudomonas aeruginosa […] strain
# In short: (§4)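 Panel of standard ATCC strains plus modified strains: methicillin-resistant, hyperpermeable, β-lactamase-producing (TEM1, TEM2, SHV) and β-lactamase-lacking. MIC determined in Mueller Hinton 2 medium, inoculum 10⁴ cells/mL, incubated 24 h at 37 °C.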
# [6] = tested on: Klebsiella pneumoniae; assay: In Vitro Anti Bacterial Activity (MIC90) against 90% of tested clinical Isolates of Klebsiella pneumoniae(20); in short: as §2
# [7] = tested on: Pseudomonas aeruginosa; assay: In Vitro antibacterial activity against (Pa) Pseudomonas aeruginosa ATCC 27853; in short: as §4
# [8] = tested on: Staphylococcus aureus; assay: In Vitro Anti Bacterial Activity (MIC90) against 90% of tested clinical Isolates of Staphylococcus aureus MS (6); in short: as §2
# [9] = tested on: Escherichia coli; assay: In Vitro antibacterial activity against (Ec SHV) Escherichia coli […] strain; in short: as §4
# [10] = tested on: Staphylococcus aureus; assay: In vitro antibacterial activity against Sa(I) Staphylococcus aureus ATCC 29213; in short: as §3
# [11] = tested on: Streptococcus pyogenes; assay: In Vitro Anti Bacterial Activity (MIC90) against 90% of tested clinical Isolates of Streptococcus pyogenes(31)
# [12] = tested on: Listeria monocytogenes; assay: In Vitro Anti Bacterial Activity (MIC 90) against 90% of tested clinical Isolates of Listeria monocytogenes (20); in short: as §2
# [13] = tested on: Pseudomonas aeruginosa; assay: In Vitro Anti Bacterial Activity (MIC90) against 90% of tested clinical Isolates of Pseudomonas aeruginosa(11); in short: as §2
# [14] = tested on: Staphylococcus epidermidis; assay: In Vitro Anti Bacterial Activity (MIC90) against 90% of tested clinical Isolates of Staphylococcus epidermidis (13); in short: as §2
# [15] = tested on: Escherichia coli; assay: In Vitro antibacterial activity against (Ec DC2) hyperpermeable Escherichia coli strain; in short: as §4
# [16] = tested on: Pseudomonas aeruginosa; assay: In Vitro antibacterial activity against (Pa G242) hyperpermeable Pseudomonas aeruginosa strain; in short: as §4
# [17] = tested on: Escherichia coli; assay: In Vitro Anti Bacterial Activity (MIC90) against 90% of tested clinical Isolates of Escherichia coli; in short: as §2
# [18] = tested on: Streptococcus agalactiae; assay: In Vitro Anti Bacterial Activity (MIC90) against 90% of tested clinical Isolates of Streptococcus agalactiaeB(21)
# [19] = tested on: Yersinia sp.; assay: In Vitro Anti Bacterial Activity (MIC90) against 90% of tested clinical Isolates of Yersinia species(20); conditions: Yersinia sp. (in: enterobacteria)
# [20] = tested on: Escherichia coli; assay: In Vitro antibacterial activity against (Ec L) Escherichia coli […] strain; in short: as §4
# [21] = tested on: Enterococcus faecium; assay: In Vitro Anti Bacterial Activity (MIC90) against 90% of tested clinical Isolates of Enterococcus faecium(47); in short: as §2
# [22] = tested on: Escherichia coli; assay: In Vitro antibacterial activity against (Ec TEM1) Escherichia coli […] strain; in short: as §4
# [23] = tested on: Staphylococcus aureus; assay: In vitro antibacterial activity against Sa(II) Staphylococcus aureus ATCC 25923; in short: as §4
# [24] = tested on: Aeromonas; assay: In Vitro Anti Bacterial Activity (MIC90) against 90% of tested clinical Isolates of Aeromonas species(21); in short: as §2
# [25] = tested on: Escherichia coli; assay: In Vitro antibacterial activity against (Ec TEM2) Escherichia coli […] strain; in short: as §4
# [26] = tested on: Streptococcus pneumoniae; assay: In Vitro Anti Bacterial Activity (MIC90) against 90% of tested clinical Isolates of Streptococcus pneumoniae (23)
# [27] = tested on: Stenotrophomonas maltophilia; assay: In Vitro Anti Bacterial Activity (MIC90) against 90% of tested clinical Isolates of Xanthomonas maltophilia(9); in short: as §2
# [28] = tested on: Citrobacter freundii; assay: In Vitro Anti Bacterial Activity (MIC90) against 90% of tested clinical Isolates of Citrobacter freundii(20); in short: as §2
# [29] = tested on: Moraxella catarrhalis; assay: In Vitro Anti Bacterial Activity (MIC90) against 90% of tested clinical Isolates of Branhamella catarrhalis(27)
# [30] = tested on: Staphylococcus aureus; assay: In vitro antibacterial activity against Sa MR(II) homogeneous methicillin resistant Staphylococcus aureus; in short: as §3
# [31] = tested on: Haemophilus influenzae; assay: In Vitro Anti Bacterial Activity (MIC90) against 90% of tested clinical Isolates of Haemophilus Influenzae(21)
# In short: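 Clinical isolates. MIC90 in Haemophilus Test Medium Base plus Haemophilus Test Medium Supplement, inoculum 10⁴ cells/mL, incubated 24–48 h at 37 °C.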
# [32] = tested on: Enterococcus faecalis; assay: In Vitro antibacterial activity against (Ef) Enterococcus faecalis ATCC 29212; in short: as §4
# [33] = tested on: Staphylococcus aureus; assay: In Vitro Anti Bacterial Activity (MIC90) against 90% of tested clinical Isolates of Staphylococcus aureus MV (20)
# [34] = tested on: Enterococcus faecalis; assay: In Vitro Anti Bacterial Activity (MIC90) against 90% of tested clinical Isolates of Enterococcus faecalis(47); in short: as §2
# [35] = tested on: Acinetobacter calcoaceticus subsp. anitratus; assay: In Vitro Anti Bacterial Activity (MIC90) against 90% of tested clinical Isolates of Acinetobacter anitratus(20); in short: as §2
# [36] = tested on: Escherichia coli; assay: In Vitro antibacterial activity against (Ec) Escherichia coli ATCC 25922; in short: as §4
# [37] = tested on: Streptococcus agalactiae; assay: In vitro Anti Bacterial Activity (MIC90) against 90% of tested clinical Isolates of Streptococcus agalactiaeB(21)
# [38] = tested on: Haemophilus influenzae; assay: In vitro Anti Bacterial Activity (MIC90) against 90% of tested clinical Isolates of Haemophilus Influenzae(21)
# In short: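 MIC90 over clinical isolates; MICs in Haemophilus Test Medium Base with Haemophilus Test Medium Supplement, inoculum 10⁴ cells/mL, 24–48 h at 37 °C.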
# [39] = tested on: Staphylococcus aureus; assay: In vitro Anti Bacterial Activity (MIC90) against 90% of tested clinical Isolates of Staphylococcus aureus MS (6)
# In short: (§5)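 Aerobic clinical isolates; MICs in Mueller Hinton 2 medium, inoculum 10⁴ cells/mL, incubated 24 h at 37 °C; MIC90 taken across isolates of each species.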
# [40] = tested on: Streptococcus pyogenes; assay: In vitro Anti Bacterial Activity (MIC90) against 90% of tested clinical Isolates of Streptococcus pyogenes(31)
# [41] = tested on: Enterococcus faecalis; assay: In vitro Anti Bacterial Activity (MIC90) against 90% of tested clinical Isolates of Enterococcus faecalis(47); in short: as §5
# [42] = tested on: Enterococcus faecium; assay: In vitro Anti Bacterial Activity (MIC90) against 90% of tested clinical Isolates of Enterococcus faecium(47); in short: as §5
# [43] = tested on: Listeria monocytogenes; assay: In vitro Anti Bacterial Activity (MIC90) against 90% of tested clinical Isolates of Listeria monocytogenes (20)
# [44] = tested on: Staphylococcus epidermidis; assay: In vitro Anti Bacterial Activity (MIC90) against 90% of tested clinical Isolates of S. epidermidis(13); in short: as §5
# [45] = tested on: Moraxella catarrhalis; assay: In vitro Anti Bacterial Activity (MIC90) against 90% of tested clinical Isolates of Branhamella catarrhalis(27)
# [46] = tested on: Staphylococcus aureus; assay: In vitro Anti Bacterial Activity (MIC90) against 90% of tested clinical Isolates of Staphylococcus aureus MV (20)
# [47] = tested on: Bacteroides fragilis; assay: In vitro Anti Bacterial Activity (MIC90) against 90% of tested clinical Isolates of Bacteroides fragilis(15)
# In short: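 MIC90 over clinical anaerobe isolates; MICs in Wilkins-Chalgren agar, inoculum 10⁵ cells/mL, 24–48 h at 37 °C.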
# [48] = tested on: Aeromonas; assay: In vitro 90% of tested clinical Isolates of Aeromonas species(21); in short: as §2
# [49] = tested on: Clostridium perfringens; assay: In vitro Anti Bacterial Activity (MIC90) against 90% of tested clinical Isolates of Clostridium perfringens(27); in short: as §1
# [50] = tested on: Pseudomonas aeruginosa; assay: In Vitro antibacterial activity against(Pa) Pseudomonas aeruginosa ATCC 27853; in short: as §4
compound,measurement,setting,value
C[C@@H](O)[C@H]1C(=O)N2C(C(=O)O)=C(CN(C)[C@@H](C)C(N)=O)S[C@H]12,MIC90,[1],8 µg/mL
same,MIC90,[2],0.5 µg/mL
same,MIC90,[3],32 µg/mL
same,MIC,[4],0.12 µg/mL
same,MIC,[5],1 µg/mL
same,MIC90,[6],1 µg/mL
same,MIC,[7],> 64 µg/mL
same,MIC90,[8],0.12 µg/mL
same,MIC,[9],0.5 µg/mL
same,MIC,[10],0.015 µg/mL
same,MIC90,[11],0.06 µg/mL
same,MIC90,[12],0.5 µg/mL
same,MIC90,[13],> 64 µg/mL
same,MIC90,[14],0.25 µg/mL
same,MIC,[15],1 µg/mL
same,MIC,[16],0.25 µg/mL
same,MIC90,[17],0.25 µg/mL
same,MIC90,[18],0.06 µg/mL
same,MIC90,[19],0.5 µg/mL
same,MIC,[20],0.25 µg/mL
same,MIC90,[21],> 64 µg/mL
same,MIC,[22],0.25 µg/mL
same,MIC,[23],0.06 µg/mL
same,MIC90,[24],2 µg/mL
same,MIC,[25],1 µg/mL
same,MIC90,[26],0.06 µg/mL
same,MIC90,[27],> 64 µg/mL
same,MIC90,[28],1 µg/mL
same,MIC90,[29],0.5 µg/mL
same,MIC,[30],2 µg/mL
same,MIC90,[31],4 µg/mL
same,MIC,[32],4 µg/mL
same,MIC90,[33],8 µg/mL
same,MIC90,[34],8 µg/mL
same,MIC90,[35],32 µg/mL
same,MIC,[36],0.25 µg/mL
CC1(C)S[C@@H]2[C@H](NC(=O)[C@H](N)c3ccc(O)cc3)C(=O)N2[C@H]1C(=O)O [AMOXICILLIN],MIC90,[37],0.06 µg/mL
same,MIC90,[38],1 µg/mL
same,MIC90,[6],> 64 µg/mL
same,MIC90,[39],1 µg/mL
same,MIC90,[40],0.015 µg/mL
same,MIC90,[41],0.5 µg/mL
same,MIC90,[19],> 64 µg/mL
same,MIC90,[42],32 µg/mL
same,MIC90,[43],0.5 µg/mL
same,MIC90,[26],0.015 µg/mL
same,MIC90,[44],4 µg/mL
same,MIC90,[45],2 µg/mL
same,MIC90,[46],32 µg/mL
same,MIC90,[47],32 µg/mL
same,MIC90,[48],> 32 µg/mL
same,MIC90,[49],0.06 µg/mL
C[C@@H](O)[C@H]1C(=O)N2C(C(=O)O)=C(CSC(=S)N(C)CC(N)=O)S[C@H]12,MIC,[4],0.03 µg/mL
same,MIC,[5],4 µg/mL
same,MIC,[9],16 µg/mL
same,MIC,[10],0.12 µg/mL
same,MIC,[50],> 64 µg/mL
same,MIC,[15],0.5 µg/mL
same,MIC,[16],8 µg/mL
same,MIC,[20],16 µg/mL
same,MIC,[22],8 µg/mL
same,MIC,[23],0.12 µg/mL
same,MIC,[25],8 µg/mL
same,MIC,[30],2 µg/mL
same,MIC,[32],8 µg/mL
same,MIC,[36],8 µg/mL
